Results taken from article PMC9710334 (BMJ Open Gastroenterology, 2022).
Entries after “also recorded” stand apart in the source; their conditions may differ.

Tested on: patients with advanced primary biliary cholangitis
Experiment: Phase 1 trial: adverse events graded by CTCAE v4.0, safety and tolerability
Assay type: in vivo, human
Summary of the method: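 Seven advanced PBC patients (stage III or higher) received OP-724 iv at 280 (n=6) or 380 (n=1) mg/m2 over 4 hours, twice weekly for 12 cycles, after a single dose given 7 days before cycle 1. AEs and laboratory results were recorded throughout and graded by CTCAE v4.0. The primary endpoint was SAEs where drug causality could not be excluded.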

C[C@H]1[C@H]2N(C(=O)CN(C)N2C(=O)NCc2ccccc2)[C@@H](Cc2ccc(OP(=O)(O)O)cc2)C(=O)N1Cc1cccc2cccnc12 [OP-724]
Abdominal discomfort, Grade 1, patients n (%) (280 mg/m^2/4 hours (n=6)): 2 (33%)
Abdominal discomfort, Grade 2, patients n (%) (280 mg/m^2/4 hours (n=6)): 0
Abdominal discomfort, Grades 3–5, patients n (%) (280 mg/m^2/4 hours (n=6)): 0
Back pain, Grade 1, patients n (%) (280 mg/m^2/4 hours (n=6)): 0
Back pain, Grade 2, patients n (%) (280 mg/m^2/4 hours (n=6)): 1 (17%)
Back pain, Grades 3–5, patients n (%) (280 mg/m^2/4 hours (n=6)): 0
Constipation, Grade 1, patients n (%) (280 mg/m^2/4 hours (n=6)): 1 (17%)
Constipation, Grade 2, patients n (%) (280 mg/m^2/4 hours (n=6)): 0
Constipation, Grades 3–5, patients n (%) (280 mg/m^2/4 hours (n=6)): 0
Dermatitis contact, Grade 1, patients n (%) (280 mg/m^2/4 hours (n=6)): 1 (17%)
Dermatitis contact, Grade 2, patients n (%) (280 mg/m^2/4 hours (n=6)): 0
Dermatitis contact, Grades 3–5, patients n (%) (280 mg/m^2/4 hours (n=6)): 0
Diarrhoea, Grade 1, patients n (%) (280 mg/m^2/4 hours (n=6)): 1 (17%)
Diarrhoea, Grade 2, patients n (%) (280 mg/m^2/4 hours (n=6)): 0
Diarrhoea, Grades 3–5, patients n (%) (280 mg/m^2/4 hours (n=6)): 0
Dry skin, Grade 1, patients n (%) (280 mg/m^2/4 hours (n=6)): 0
Dry skin, Grade 2, patients n (%) (280 mg/m^2/4 hours (n=6)): 1 (17%)
Dry skin, Grades 3–5, patients n (%) (280 mg/m^2/4 hours (n=6)): 0
Fever, Grade 1, patients n (%) (280 mg/m^2/4 hours (n=6)): 1 (17%)
Fever, Grade 2, patients n (%) (280 mg/m^2/4 hours (n=6)): 0
Fever, Grades 3–5, patients n (%) (280 mg/m^2/4 hours (n=6)): 0
Haemorrhage, Grade 1, patients n (%) (280 mg/m^2/4 hours (n=6)): 0
Haemorrhage, Grade 2, patients n (%) (280 mg/m^2/4 hours (n=6)): 1 (17%)
Haemorrhage, Grades 3–5, patients n (%) (280 mg/m^2/4 hours (n=6)): 0
Hepatic function abnormal, Grade 1, patients n (%) (280 mg/m^2/4 hours (n=6)): 1 (17%)
Hepatic function abnormal, Grade 2, patients n (%) (280 mg/m^2/4 hours (n=6)): 1 (17%)
Hepatic function abnormal, Grades 3–5, patients n (%) (280 mg/m^2/4 hours (n=6)): 0
Infusion site extravasation, Grade 1, patients n (%) (280 mg/m^2/4 hours (n=6)): 0
Infusion site extravasation, Grade 2, patients n (%) (280 mg/m^2/4 hours (n=6)): 1 (17%)
Infusion site extravasation, Grades 3–5, patients n (%) (280 mg/m^2/4 hours (n=6)): 0
Nasopharyngitis, Grade 1, patients n (%) (280 mg/m^2/4 hours (n=6)): 0
Nasopharyngitis, Grade 2, patients n (%) (280 mg/m^2/4 hours (n=6)): 0
Nasopharyngitis, Grades 3–5, patients n (%) (280 mg/m^2/4 hours (n=6)): 0
Nausea, Grade 1, patients n (%) (280 mg/m^2/4 hours (n=6)): 1 (17%)
Nausea, Grade 2, patients n (%) (280 mg/m^2/4 hours (n=6)): 0
Nausea, Grades 3–5, patients n (%) (280 mg/m^2/4 hours (n=6)): 0
Open angle glaucoma, Grade 1, patients n (%) (280 mg/m^2/4 hours (n=6)): 0
Open angle glaucoma, Grade 2, patients n (%) (280 mg/m^2/4 hours (n=6)): 1 (17%)
Open angle glaucoma, Grades 3–5, patients n (%) (280 mg/m^2/4 hours (n=6)): 0
Renal impairment, Grade 1, patients n (%) (280 mg/m^2/4 hours (n=6)): 1 (17%)
Renal impairment, Grade 2, patients n (%) (280 mg/m^2/4 hours (n=6)): 0
Renal impairment, Grades 3–5, patients n (%) (280 mg/m^2/4 hours (n=6)): 0
Tooth fracture, Grade 1, patients n (%) (280 mg/m^2/4 hours (n=6)): 1 (17%)
Tooth fracture, Grade 2, patients n (%) (280 mg/m^2/4 hours (n=6)): 0
Tooth fracture, Grades 3–5, patients n (%) (280 mg/m^2/4 hours (n=6)): 0
Vomiting, Grade 1, patients n (%) (280 mg/m^2/4 hours (n=6)): 1 (17%)
Vomiting, Grade 2, patients n (%) (280 mg/m^2/4 hours (n=6)): 0
Vomiting, Grades 3–5, patients n (%) (280 mg/m^2/4 hours (n=6)): 0
Abdominal discomfort, Grade 1, patients n (%) (380 mg/m^2/4 hours (n=1)): 0
Abdominal discomfort, Grade 2, patients n (%) (380 mg/m^2/4 hours (n=1)): 0
Abdominal discomfort, Grades 3–5, patients n (%) (380 mg/m^2/4 hours (n=1)): 0
Back pain, Grade 1, patients n (%) (380 mg/m^2/4 hours (n=1)): 0
Back pain, Grade 2, patients n (%) (380 mg/m^2/4 hours (n=1)): 0
Back pain, Grades 3–5, patients n (%) (380 mg/m^2/4 hours (n=1)): 0
Constipation, Grade 1, patients n (%) (380 mg/m^2/4 hours (n=1)): 0
Constipation, Grade 2, patients n (%) (380 mg/m^2/4 hours (n=1)): 0
Constipation, Grades 3–5, patients n (%) (380 mg/m^2/4 hours (n=1)): 0
Dermatitis contact, Grade 1, patients n (%) (380 mg/m^2/4 hours (n=1)): 0
Dermatitis contact, Grade 2, patients n (%) (380 mg/m^2/4 hours (n=1)): 0
Dermatitis contact, Grades 3–5, patients n (%) (380 mg/m^2/4 hours (n=1)): 0
Diarrhoea, Grade 1, patients n (%) (380 mg/m^2/4 hours (n=1)): 0
Diarrhoea, Grade 2, patients n (%) (380 mg/m^2/4 hours (n=1)): 0
Diarrhoea, Grades 3–5, patients n (%) (380 mg/m^2/4 hours (n=1)): 0
Dry skin, Grade 1, patients n (%) (380 mg/m^2/4 hours (n=1)): 0
Dry skin, Grade 2, patients n (%) (380 mg/m^2/4 hours (n=1)): 0
Dry skin, Grades 3–5, patients n (%) (380 mg/m^2/4 hours (n=1)): 0
Fever, Grade 2, patients n (%) (380 mg/m^2/4 hours (n=1)): 0
Fever, Grades 3–5, patients n (%) (380 mg/m^2/4 hours (n=1)): 0
Haemorrhage, Grade 1, patients n (%) (380 mg/m^2/4 hours (n=1)): 0
Haemorrhage, Grade 2, patients n (%) (380 mg/m^2/4 hours (n=1)): 0
Haemorrhage, Grades 3–5, patients n (%) (380 mg/m^2/4 hours (n=1)): 0
Hepatic function abnormal, Grade 1, patients n (%) (380 mg/m^2/4 hours (n=1)): 0
Hepatic function abnormal, Grades 3–5, patients n (%) (380 mg/m^2/4 hours (n=1)): 0
Infusion site extravasation, Grade 1, patients n (%) (380 mg/m^2/4 hours (n=1)): 0
Infusion site extravasation, Grade 2, patients n (%) (380 mg/m^2/4 hours (n=1)): 0
Infusion site extravasation, Grades 3–5, patients n (%) (380 mg/m^2/4 hours (n=1)): 0
Nasopharyngitis, Grade 2, patients n (%) (380 mg/m^2/4 hours (n=1)): 0
Nasopharyngitis, Grades 3–5, patients n (%) (380 mg/m^2/4 hours (n=1)): 0
Nausea, Grade 1, patients n (%) (380 mg/m^2/4 hours (n=1)): 0
Nausea, Grade 2, patients n (%) (380 mg/m^2/4 hours (n=1)): 0
Nausea, Grades 3–5, patients n (%) (380 mg/m^2/4 hours (n=1)): 0
Open angle glaucoma, Grade 1, patients n (%) (380 mg/m^2/4 hours (n=1)): 0
Open angle glaucoma, Grade 2, patients n (%) (380 mg/m^2/4 hours (n=1)): 0
Open angle glaucoma, Grades 3–5, patients n (%) (380 mg/m^2/4 hours (n=1)): 0
Renal impairment, Grade 1, patients n (%) (380 mg/m^2/4 hours (n=1)): 0
Renal impairment, Grade 2, patients n (%) (380 mg/m^2/4 hours (n=1)): 0
Renal impairment, Grades 3–5, patients n (%) (380 mg/m^2/4 hours (n=1)): 0
Tooth fracture, Grade 1, patients n (%) (380 mg/m^2/4 hours (n=1)): 0
Tooth fracture, Grade 2, patients n (%) (380 mg/m^2/4 hours (n=1)): 0
Tooth fracture, Grades 3–5, patients n (%) (380 mg/m^2/4 hours (n=1)): 0
Vomiting, Grade 1, patients n (%) (380 mg/m^2/4 hours (n=1)): 0
Vomiting, Grade 2, patients n (%) (380 mg/m^2/4 hours (n=1)): 0
Vomiting, Grades 3–5, patients n (%) (380 mg/m^2/4 hours (n=1)): 0
incidence of SAEs (primary endpoint) (all patients (0/7), 280 or 380 mg/m^2/4 hours iv two times weekly, 12 weeks): 0%
patients who developed general/systemic disorder and administration site status (all patients (3/7)): 42.9%
patients who developed hepatobiliary system disorder (all patients (3/7)): 42.9%
patients who developed gastrointestinal disorder (all patients (4/7)): 57.1%
occurrence rate of side effects (all patients (6/7)): 85.7%
occurrence rate of AEs (all patients (7/7)): 100%
abdominal discomfort (most common AEs) (all seven patients): 29%
abnormal hepatic function (most common AEs) (all seven patients): 43%
recommended dosage (iv infusion two times weekly for 12 weeks, patients with advanced PBC): 280 mg/m^2/4 hours
emetogenicity (managed with standard-of-care antiemetics): mildly or moderately emetogenic
grade of drug-induced liver injury leading to withdrawal (one patient in the 380 mg/m^2/4 hours cohort): grade 2
serious adverse events (in words) (seven patients, 280 or 380 mg/m^2/4 hours iv two times weekly, 12 weeks): did not occur; also recorded: no SAE was observed
deaths related to drug administration (seven patients, administration period): no deaths related to drug administration were observed
fragility fractures (this study): no fragility fractures were recorded
